pIC50: −log10 of the molar value. Calls of active or inactive are those of the source. The rule behind the calls is not given here.
How the values were obtained:
Mus musculus = assay: Memory enhancement effect in ICR mouse assessed as improvement in novel object discrimination at 0.3 to 30 mg/kg, po administered via gavage measured for 5 mins by open field test; type: functional, organism-based
Outline: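 Male ICR mice (25–30 g), dosed by oral gavage in 5% DMSO, 5% Solutol in PBS. Three phases in an open field box: 10 min habituation on day 1, 5 min training with identical objects on day 2, 5 min test with familiar and novel objects on day 3 (24 h delay). Exploration times recorded; discrimination index d2 = (b − a)/(a + b).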

[1] = Permeability across apical to basal side in MDCK-MDR1 cells; type: ADME, cell-based, Canis lupus familiaris; settings: dog
Outline: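 Cellular permeability in MDCK-MDR1 cells, apical-to-basal and basal-to-apical, run by a contract lab using standard protocols. Efflux ratio taken as B-A/A-B.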

[2] = Protein binding in human plasma; type: ADME, cell-free; settings: read-out: PPB
[3] = Protein binding in dog plasma; type: ADME, cell-free, Canis lupus familiaris; settings: read-out: PPB
[4] = Inhibition of recombinant human His6-tagged PDE4D3 UCR1 S54D mutant expressed in baculovirus infected Sf9 insect cells using cAMP as substrate preincubated for 5 to 10 mins followed by substrate addition and measured for 10 mins by yeast myokinase/pyruvate kinase/lactate dehydrogenase-coupled fluorescence assay relative to control
[5] = Aqueous kinetic solubility of the compound in pH 7.4 PBS buffer at 100 uM measured after 1 hr; type: physicochemical; settings: pH 7.4, 1 h
[6] = biological target: Voltage-gated inwardly rectifying potassium channel KCNH2 (Homo sapiens, UniProt Q12809); assay: Inhibition of human ERG
[7] = Half life in C57Bl6 mouse; type: ADME; settings: in vivo
[8] = Ratio of drug level in C57Bl6 mouse brain to plasma; type: ADME
[9] = Cmax in ICR mouse at 0.3 mg/kg, po; type: ADME, organism-based; parameters: dose 0.3 mg/kg, route oral; settings: in vivo
[10] = Oral bioavailability in rat; type: ADME, organism-based; settings: in vivo
[11] = Cardiovascular toxicity in dog at 100 mg/kg, po; type: organism-based, Canis lupus familiaris; settings: in vivo
[12] = Toxicity in dog assessed as weight loss at 100 mg/kg, po; type: organism-based, Canis lupus familiaris; settings: in vivo
[13] = Vascular toxicity in rat measured for 28 days; settings: in vivo, 672 h
[14] = Vascular toxicity in dog during 90 days study by microscopic analysis; parameters: species or system Canis lupus familiaris; settings: in vivo, 2160 h
Cynomolgus monkey = assay: Induction of emesis in cynomolgus monkey up to 50 mg/kg, po; type: organism-based, Macaca fascicularis; settings: in vivo
[15] = biological target: Dual specificity calcium/calmodulin-dependent 3',5'-cyclic nucleotide phosphodiesterase 1B (Homo sapiens, UniProt Q01064); assay: Inhibition of recombinant human full length N-terminal GST-tagged PDE1B expressed in baculovirus infected Sf9 insect cells using FAM-cAMP as substrate measured after 1 hr by fluorescence assay; settings: sf9, 1 h
[16] = biological target: cGMP-inhibited 3',5'-cyclic phosphodiesterase 3A (Homo sapiens, UniProt Q14432); assay: Inhibition of recombinant human N-terminal His/GST-tagged PDE3A (669 to 1141 residues) expressed in baculovirus infected Sf9 insect cells using cAMP as substrate
[17] = biological target: cGMP-inhibited 3',5'-cyclic phosphodiesterase 3B (Homo sapiens, UniProt Q13370); assay: Inhibition of recombinant N-terminal GST-tagged human PDE3B (592-end residues) expressed in baculovirus infected Sf9 cells using FAM-cAMP as substrate incubated for 60 mins by fluorescence assay; settings: sf9, 1 h
[18] = Inhibition of recombinant N-terminal GST-tagged full length human PDE4A1A expressed in baculovirus infected Sf9 cells using FAM-cAMP as substrate incubated for 60 mins by fluorescence assay; settings: sf9, 1 h
[19] = biological target: 3',5'-cyclic-AMP phosphodiesterase 4A (Homo sapiens, UniProt P27815); assay: Inhibition of recombinant N-terminal GST tagged human PDE4A4B (2 to end residues) expressed in Sf9 cells using FAM-cAMP as substrate incubated for 60 mins by fluorescence assay; settings: sf9, 1 h
[20] = biological target: 3',5'-cyclic-AMP phosphodiesterase 4D (Homo sapiens, UniProt Q08499); assay: Inhibition of recombinant human N-terminal GST-tagged PDE4D2 (2 to 507 residues) expressed in baculovirus infected Sf9 cells using FAM-cAMP as substrate incubated for 60 mins by fluorescence assay; settings: sf9, 1 h
[21] = Inhibition of recombinant human N-terminal GST-tagged PDE4D7 (2 to 748 residues) expressed in baculovirus infected Sf9 cells using FAM-cAMP as substrate incubated for 60 mins by fluorescence assay; settings: sf9, 1 h
[22] = biological target: Cone cGMP-specific 3',5'-cyclic phosphodiesterase subunit alpha' (Homo sapiens, UniProt P51160); assay: Inhibition of recombinant human N-terminal GST-tagged PDE6C expressed in baculovirus infected Sf9 cells using FAM-cGMP as substrate incubated for 60 mins by fluorescence assay; settings: sf9, 1 h
[23] = biological target: High affinity 3',5'-cyclic-AMP phosphodiesterase 7A (Homo sapiens, UniProt Q13946); assay: Inhibition of recombinant human N-terminal GST-tagged PDE7A2 (122 to end residues) expressed in baculovirus infected Sf9 cells using FAM-cAMP as substrate incubated for 60 mins by fluorescence assay; settings: sf9, 1 h
[24] = biological target: 3',5'-cyclic-AMP phosphodiesterase 7B (Homo sapiens, UniProt Q9NP56); assay: Inhibition of recombinant human N-terminal GST-tagged/C-terminal His-tagged PDE7B (109 to end residues) expressed in baculovirus infected Sf9 cells using FAM-cAMP as substrate incubated for 60 mins by fluorescence assay; settings: sf9, 1 h
[25] = biological target: High affinity cAMP-specific and IBMX-insensitive 3',5'-cyclic phosphodiesterase 8A (Homo sapiens, UniProt O60658); assay: Inhibition of recombinant human full length N-terminal GST-tagged PDE8A1 expressed in baculovirus infected Sf9 cells using FAM-cAMP as substrate incubated for 60 mins by fluorescence assay; settings: sf9, 1 h
[26] = biological target: High affinity cGMP-specific 3',5'-cyclic phosphodiesterase 9A (Homo sapiens, UniProt O76083); assay: Inhibition of recombinant human full length N-terminal GST-tagged PDE9A2 expressed in baculovirus infected Sf9 cells using FAM-cGMP as substrate incubated for 60 mins by fluorescence assay; settings: sf9, 1 h
[27] = biological target: cAMP and cAMP-inhibited cGMP 3',5'-cyclic phosphodiesterase 10A (Homo sapiens, UniProt Q9Y233); assay: Inhibition of recombinant human full length N-terminal GST-tagged PDE10A2 expressed in baculovirus infected Sf9 cells using FAM-cAMP as substrate incubated for 60 mins by fluorescence assay; settings: sf9, 1 h
cAMP and cAMP-inhibited cGMP 3',5'-cyclic phosphodiesterase 10A, sequence (Q9Y233 whole entry): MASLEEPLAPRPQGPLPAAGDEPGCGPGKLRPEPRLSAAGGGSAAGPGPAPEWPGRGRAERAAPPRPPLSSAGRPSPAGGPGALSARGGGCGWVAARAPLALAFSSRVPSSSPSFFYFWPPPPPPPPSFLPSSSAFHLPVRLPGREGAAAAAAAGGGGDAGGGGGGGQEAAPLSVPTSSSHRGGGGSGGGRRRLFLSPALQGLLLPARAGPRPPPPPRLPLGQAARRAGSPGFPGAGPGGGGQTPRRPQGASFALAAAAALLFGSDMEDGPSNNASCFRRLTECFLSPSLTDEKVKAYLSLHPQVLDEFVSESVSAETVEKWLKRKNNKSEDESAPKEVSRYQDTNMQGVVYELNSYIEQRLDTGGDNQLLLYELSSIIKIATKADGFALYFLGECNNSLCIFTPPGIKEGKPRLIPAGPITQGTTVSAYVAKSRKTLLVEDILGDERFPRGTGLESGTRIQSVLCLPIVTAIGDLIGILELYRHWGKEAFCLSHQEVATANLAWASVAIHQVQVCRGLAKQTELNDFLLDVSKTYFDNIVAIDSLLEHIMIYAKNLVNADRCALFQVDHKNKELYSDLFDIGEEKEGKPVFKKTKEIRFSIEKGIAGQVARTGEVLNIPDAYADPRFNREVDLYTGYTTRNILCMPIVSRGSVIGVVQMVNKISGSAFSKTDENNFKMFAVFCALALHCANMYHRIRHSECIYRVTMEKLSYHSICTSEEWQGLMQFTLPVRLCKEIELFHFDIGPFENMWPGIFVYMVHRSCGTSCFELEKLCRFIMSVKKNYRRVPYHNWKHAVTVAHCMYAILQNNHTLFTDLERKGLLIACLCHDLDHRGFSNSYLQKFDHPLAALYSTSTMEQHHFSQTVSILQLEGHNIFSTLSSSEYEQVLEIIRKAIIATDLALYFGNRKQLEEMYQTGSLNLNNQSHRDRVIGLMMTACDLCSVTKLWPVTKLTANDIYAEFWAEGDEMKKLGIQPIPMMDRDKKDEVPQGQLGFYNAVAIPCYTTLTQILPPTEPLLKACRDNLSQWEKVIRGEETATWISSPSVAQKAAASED

Voltage-gated inwardly rectifying potassium channel KCNH2, sequence (Q12809 whole entry): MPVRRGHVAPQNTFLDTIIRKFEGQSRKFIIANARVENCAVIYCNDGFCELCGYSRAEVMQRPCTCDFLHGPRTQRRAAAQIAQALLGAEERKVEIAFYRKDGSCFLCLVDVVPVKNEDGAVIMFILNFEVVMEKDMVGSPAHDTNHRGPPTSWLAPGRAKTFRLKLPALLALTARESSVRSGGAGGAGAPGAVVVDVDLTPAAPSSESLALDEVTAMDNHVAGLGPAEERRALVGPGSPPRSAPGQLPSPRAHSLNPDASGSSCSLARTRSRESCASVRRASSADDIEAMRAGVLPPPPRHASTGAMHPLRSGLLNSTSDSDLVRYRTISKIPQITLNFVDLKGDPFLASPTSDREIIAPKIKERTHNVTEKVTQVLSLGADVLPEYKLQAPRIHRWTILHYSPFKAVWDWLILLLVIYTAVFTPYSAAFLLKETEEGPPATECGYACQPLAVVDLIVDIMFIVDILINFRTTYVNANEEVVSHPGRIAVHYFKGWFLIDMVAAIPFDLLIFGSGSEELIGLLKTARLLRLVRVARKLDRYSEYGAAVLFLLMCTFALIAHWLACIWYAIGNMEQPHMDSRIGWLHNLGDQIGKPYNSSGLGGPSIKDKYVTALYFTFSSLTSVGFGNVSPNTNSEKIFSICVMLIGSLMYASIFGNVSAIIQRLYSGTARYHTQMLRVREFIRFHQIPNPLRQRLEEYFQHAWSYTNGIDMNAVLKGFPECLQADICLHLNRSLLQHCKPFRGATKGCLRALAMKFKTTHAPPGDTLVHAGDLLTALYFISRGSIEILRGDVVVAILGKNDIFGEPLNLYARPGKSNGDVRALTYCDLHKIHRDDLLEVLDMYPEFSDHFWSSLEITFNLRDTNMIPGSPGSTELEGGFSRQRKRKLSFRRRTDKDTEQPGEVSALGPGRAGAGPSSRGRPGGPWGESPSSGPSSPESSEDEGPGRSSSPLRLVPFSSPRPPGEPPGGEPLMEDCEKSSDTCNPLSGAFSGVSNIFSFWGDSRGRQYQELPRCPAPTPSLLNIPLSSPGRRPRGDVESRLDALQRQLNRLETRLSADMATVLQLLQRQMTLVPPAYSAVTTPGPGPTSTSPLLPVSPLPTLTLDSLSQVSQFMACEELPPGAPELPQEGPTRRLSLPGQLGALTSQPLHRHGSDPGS
cGMP-inhibited 3',5'-cyclic phosphodiesterase 3B, sequence (Q13370 whole entry): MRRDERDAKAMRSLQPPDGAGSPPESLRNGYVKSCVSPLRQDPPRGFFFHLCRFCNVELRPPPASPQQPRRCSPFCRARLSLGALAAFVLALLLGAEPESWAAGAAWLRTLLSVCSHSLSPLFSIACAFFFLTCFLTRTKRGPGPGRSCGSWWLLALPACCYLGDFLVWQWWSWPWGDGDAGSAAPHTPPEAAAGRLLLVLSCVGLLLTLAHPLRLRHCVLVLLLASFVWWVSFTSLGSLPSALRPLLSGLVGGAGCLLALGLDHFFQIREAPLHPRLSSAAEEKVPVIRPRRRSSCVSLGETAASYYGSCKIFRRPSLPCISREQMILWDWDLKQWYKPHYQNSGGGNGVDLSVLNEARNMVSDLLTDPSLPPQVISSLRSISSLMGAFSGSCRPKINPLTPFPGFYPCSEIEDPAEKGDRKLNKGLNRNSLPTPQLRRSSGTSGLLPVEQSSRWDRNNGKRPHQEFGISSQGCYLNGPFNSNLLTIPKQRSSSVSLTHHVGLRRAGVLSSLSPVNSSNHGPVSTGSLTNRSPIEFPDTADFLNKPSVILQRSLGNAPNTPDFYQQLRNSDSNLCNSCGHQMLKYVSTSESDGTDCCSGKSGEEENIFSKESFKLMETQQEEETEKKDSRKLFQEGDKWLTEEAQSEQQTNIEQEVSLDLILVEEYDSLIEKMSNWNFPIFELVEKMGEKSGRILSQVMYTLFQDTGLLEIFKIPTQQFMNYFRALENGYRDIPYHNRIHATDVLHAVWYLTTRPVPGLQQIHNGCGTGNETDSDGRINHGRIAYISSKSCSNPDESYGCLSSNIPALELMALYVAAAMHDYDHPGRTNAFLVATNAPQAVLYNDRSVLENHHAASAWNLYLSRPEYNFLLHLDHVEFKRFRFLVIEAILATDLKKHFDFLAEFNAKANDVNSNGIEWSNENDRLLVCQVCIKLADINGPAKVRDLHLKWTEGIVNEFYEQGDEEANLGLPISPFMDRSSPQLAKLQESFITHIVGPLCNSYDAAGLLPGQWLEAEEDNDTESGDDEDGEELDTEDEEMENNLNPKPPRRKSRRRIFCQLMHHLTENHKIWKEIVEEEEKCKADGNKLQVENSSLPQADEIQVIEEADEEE
3',5'-cyclic-AMP phosphodiesterase 7B, sequence (Q9NP56 whole entry): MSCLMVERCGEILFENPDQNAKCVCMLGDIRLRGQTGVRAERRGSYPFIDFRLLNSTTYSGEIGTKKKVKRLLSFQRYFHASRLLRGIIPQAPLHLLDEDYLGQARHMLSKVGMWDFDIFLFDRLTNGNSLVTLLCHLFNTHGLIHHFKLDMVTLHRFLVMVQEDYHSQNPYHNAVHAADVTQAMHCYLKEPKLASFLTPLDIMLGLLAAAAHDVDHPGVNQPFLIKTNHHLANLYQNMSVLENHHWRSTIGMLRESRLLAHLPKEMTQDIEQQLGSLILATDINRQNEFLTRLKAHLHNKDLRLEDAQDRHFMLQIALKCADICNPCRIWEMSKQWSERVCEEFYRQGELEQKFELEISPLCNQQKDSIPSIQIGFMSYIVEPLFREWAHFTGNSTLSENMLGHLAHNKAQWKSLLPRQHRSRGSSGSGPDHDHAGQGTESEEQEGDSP
High affinity cAMP-specific and IBMX-insensitive 3',5'-cyclic phosphodiesterase 8A, sequence (O60658 whole entry): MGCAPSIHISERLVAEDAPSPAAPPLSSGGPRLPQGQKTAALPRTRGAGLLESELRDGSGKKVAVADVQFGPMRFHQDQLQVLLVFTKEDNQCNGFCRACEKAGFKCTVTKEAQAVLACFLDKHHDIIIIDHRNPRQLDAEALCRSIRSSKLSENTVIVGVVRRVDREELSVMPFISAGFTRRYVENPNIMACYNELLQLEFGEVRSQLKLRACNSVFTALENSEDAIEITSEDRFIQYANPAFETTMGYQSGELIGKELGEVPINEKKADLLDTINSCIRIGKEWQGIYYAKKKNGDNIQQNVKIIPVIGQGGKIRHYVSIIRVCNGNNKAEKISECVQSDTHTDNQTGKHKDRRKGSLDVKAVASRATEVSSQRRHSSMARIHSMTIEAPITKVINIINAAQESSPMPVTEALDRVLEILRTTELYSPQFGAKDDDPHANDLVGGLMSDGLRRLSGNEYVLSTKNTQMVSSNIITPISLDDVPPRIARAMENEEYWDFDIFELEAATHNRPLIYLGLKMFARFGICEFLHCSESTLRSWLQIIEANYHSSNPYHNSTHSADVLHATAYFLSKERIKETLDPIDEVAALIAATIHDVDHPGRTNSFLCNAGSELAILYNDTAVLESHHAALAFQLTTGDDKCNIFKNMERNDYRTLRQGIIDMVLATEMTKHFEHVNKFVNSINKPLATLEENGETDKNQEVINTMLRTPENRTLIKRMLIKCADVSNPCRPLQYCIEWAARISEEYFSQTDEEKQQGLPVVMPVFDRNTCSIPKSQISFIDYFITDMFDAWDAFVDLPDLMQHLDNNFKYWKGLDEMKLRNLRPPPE
High affinity 3',5'-cyclic-AMP phosphodiesterase 7A, sequence (Q13946 whole entry): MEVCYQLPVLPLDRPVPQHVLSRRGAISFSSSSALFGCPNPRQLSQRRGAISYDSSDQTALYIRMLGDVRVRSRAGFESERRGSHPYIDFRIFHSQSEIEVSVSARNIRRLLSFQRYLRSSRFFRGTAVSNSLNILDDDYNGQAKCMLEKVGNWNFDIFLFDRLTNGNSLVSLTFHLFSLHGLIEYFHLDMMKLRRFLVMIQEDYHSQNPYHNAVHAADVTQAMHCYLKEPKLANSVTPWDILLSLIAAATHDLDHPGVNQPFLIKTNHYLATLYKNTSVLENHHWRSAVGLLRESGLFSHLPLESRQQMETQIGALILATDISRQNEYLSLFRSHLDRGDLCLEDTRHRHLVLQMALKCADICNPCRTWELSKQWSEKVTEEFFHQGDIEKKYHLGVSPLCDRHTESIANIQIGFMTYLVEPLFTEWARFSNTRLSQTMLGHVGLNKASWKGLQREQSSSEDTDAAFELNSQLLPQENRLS

O=C(O)Cc1ccc(Cc2cc(-c3cccc(Cl)c3)nc(C(F)(F)F)c2)cc1 [ZATOLMILAST]
Activity (Mus musculus): Active
permeability [1]: 53 ×10⁻⁶ cm/s
fraction unbound [2]: 0.002 to 0.005
fraction unbound [3]: 0.002 to 0.005
Imax [4]: 89%
Kinetic_solubility [5]: 95 µM
pIC50 [6]: < 5.00
half-life [7]: 10 to 12 h
BPR [8]: 0.45
Cmax [9]: 153 ng/mL
bioavailability [10]: 80 to 100%
Activity [11]: Non-Toxic
Activity [12]: Toxic
Activity [13]: Non-Toxic
Activity [14]: Non-Toxic
Activity (Cynomolgus monkey): Non-Toxic
inhibition (INH) [15]: Not Active
inhibition (INH) [16]: Not Active
inhibition (INH) [17]: Not Active
inhibition (INH) [18]: Not Active
inhibition (INH) [19]: Not Active
inhibition (INH) [20]: Not Active
inhibition (INH) [21]: Not Active
inhibition (INH) [22]: Not Active
inhibition (INH) [23]: Not Active
inhibition (INH) [24]: Not Active
inhibition (INH) [25]: Not Active
inhibition (INH) [26]: Not Active
inhibition (INH) [27]: Not Active
